Test results published in ChEMBL document CHEMBL4043075, “Development of Fluorinated Analogues of Perhexiline with Improved Pharmacokinetic Properties and Retained Efficacy” (J Med Chem, 2017).
Calls of active or inactive are those of the source. No cut-off for these calls is given here.

Experiments:
[1] = Plasma concentration in Sprague-Dawley rat at 10 mg/kg, po administered via gavage every 24 hrs measured at 8 hrs post last dose by LC-MS/MS analysis; assay type: ADME, organism-based
Summary of the method: (§1)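 Male Sprague-Dawley rats, daily oral dosing at 10 mg/kg. Plasma sampled at 1, 2, 4, 8 and 24 h after dosing, n = 3 per timepoint. Myocardium measured at 1 and 8 h. Myocardium:plasma ratio taken from drug concentration.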

[2] = Drug uptake in Sprague-Dawley rat myocardium at 10 mg/kg, po administered via gavage every 24 hrs measured at 8 hrs post last dose by LC-MS/MS analysis; assay type: ADME, organism-based; conditions: read-out: Drug uptake; summary of the method: as §1
[3] = Ratio of drug level in myocardium to plasma in BALB/c mouse at 10 mg/kg, po administered via gavage every 24 hrs for 7 days measured 4 hrs post last dose by LC-MS/MS analysis; assay type: ADME, organism-based; conditions: myocardium and plasma
Summary of the method: (§2)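 Male BALB/c mice, daily oral gavage at 10 mg/kg. Plasma and myocardium sampled 1, 4, 8 and 24 h after dosing, n = 3 per timepoint. […] Myocardium:plasma ratios taken from drug concentration or from AUC. Student's t-test used.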

[4] = AUC (0 to 24 hrs) in BALB/c mouse plasma at 10 mg/kg, po administered via gavage every 24 hrs for 7 days measured post last dose by LC-MS/MS analysis; assay type: ADME, organism-based; design: dose 10 mg/kg, time < 24 hr, route oral; summary of the method: as §2
[5] = target: T1, Carnitine O-palmitoyltransferase 1, muscle isoform (Rattus norvegicus, UniProt Q63704); assay: Inhibition of Wistar rat heart mitochondrial CPT-1 assessed as reduction in conversion of palmitoyl CoA and L-carnitine into palmitoylcarnitine preincubated for 3 mins followed by L-carnitine and palmitoyl CoA addition measured for 3.5 mins by spectrophotometric analysis
T1 sequence (Q63704 whole entry): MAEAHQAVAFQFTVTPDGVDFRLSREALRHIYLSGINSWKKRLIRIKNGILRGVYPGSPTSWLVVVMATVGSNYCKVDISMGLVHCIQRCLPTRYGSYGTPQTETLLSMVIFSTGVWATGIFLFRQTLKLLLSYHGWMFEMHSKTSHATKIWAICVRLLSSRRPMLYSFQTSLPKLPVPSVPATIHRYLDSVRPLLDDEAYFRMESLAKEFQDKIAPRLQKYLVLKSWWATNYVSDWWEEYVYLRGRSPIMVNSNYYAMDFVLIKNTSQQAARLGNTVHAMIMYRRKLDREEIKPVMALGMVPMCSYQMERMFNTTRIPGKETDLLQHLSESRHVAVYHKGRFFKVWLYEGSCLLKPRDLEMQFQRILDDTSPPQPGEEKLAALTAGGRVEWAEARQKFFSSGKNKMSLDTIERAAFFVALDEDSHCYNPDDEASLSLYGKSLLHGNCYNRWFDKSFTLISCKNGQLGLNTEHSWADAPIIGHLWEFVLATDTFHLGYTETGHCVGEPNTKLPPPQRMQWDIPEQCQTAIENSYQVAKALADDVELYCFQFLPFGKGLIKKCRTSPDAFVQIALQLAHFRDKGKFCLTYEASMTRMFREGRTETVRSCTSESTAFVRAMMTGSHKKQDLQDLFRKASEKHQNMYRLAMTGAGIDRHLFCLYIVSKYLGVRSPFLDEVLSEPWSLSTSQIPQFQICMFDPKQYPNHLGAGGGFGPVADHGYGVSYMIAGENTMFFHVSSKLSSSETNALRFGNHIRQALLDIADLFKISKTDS

Heart [6] = assay: Cardioprotective activity in Langendorff perfused C57BL/6 mouse heart perfused for 30 mins in presence of high fat; assay type: functional, tissue-based
[7] = Ratio of AUC (0 to 24 hrs) in myocardium to plasma in BALB/c mouse at 10 mg/kg, po administered via gavage every 24 hrs for 7 days measured post last dose by LC-MS/MS analysis; assay type: ADME, organism-based; conditions: myocardium and plasma, read-out: Ratio AUC; summary of the method: as §2
Heart [8] = assay: Cardioprotective activity in Langendorff perfused C57BL/6 mouse heart assessed as increase in cardiac contractility at 10 uM perfused for 30 mins in presence of high fat relative to control; assay type: functional
Summary of the method: (§3)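 Isolated C57BL/6 hearts (25-30 g) retrogradely perfused at constant 80 mmHg, 37 °C, 95% O2/5% CO2, with modified Krebs containing 1.2 mM sodium palmitate conjugated to 3% BSA. After 10 min stabilisation, 30 min perfusion with control buffer or compound at 2 or 10 µM. LVdP/dt max and min derived from LV pressure over 40 min; mean ± SEM, n = 12-19, 1-way ANOVA with Bonferroni.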

[9] = Drug uptake in BALB/c mouse myocardium at 10 mg/kg, po administered via gavage every 24 hrs for 7 days measured 4 hrs post last dose by LC-MS/MS analysis; assay type: ADME, organism-based; conditions: read-out: Drug uptake; summary of the method: as §2
[10] = Plasma concentration in Sprague-Dawley rat at 10 mg/kg, po administered via gavage every 24 hrs measured at 1 hr post dose by LC-MS/MS analysis; assay type: ADME, organism-based; summary of the method: as §1
[11] = Ratio of drug level in myocardium to plasma in Sprague-Dawley rat at 10 mg/kg, po administered via gavage every 24 hrs measured at 1 hr post dose by LC-MS/MS analysis; assay type: ADME, organism-based; conditions: myocardium and plasma; summary of the method: as §1
[12] = Ratio of drug level in myocardium to plasma in BALB/c mouse at 10 mg/kg, po administered via gavage every 24 hrs for 7 days measured 8 hrs post last dose by LC-MS/MS analysis; assay type: ADME, organism-based; conditions: myocardium and plasma; summary of the method: as §2
[13] = Drug uptake in BALB/c mouse myocardium at 10 mg/kg, po administered via gavage every 24 hrs for 7 days measured 8 hrs post last dose by LC-MS/MS analysis; assay type: ADME, organism-based; conditions: read-out: Drug uptake; summary of the method: as §2
[14] = Plasma concentration in BALB/c mouse at 10 mg/kg, po administered via gavage every 24 hrs for 7 days measured at 1 hr post last dose by LC-MS/MS analysis; assay type: ADME, organism-based; summary of the method: as §2
[15] = AUC (0 to 24 hrs) in BALB/c mouse myocardium at 10 mg/kg, po administered via gavage every 24 hrs for 7 days measured post last dose by LC-MS/MS analysis; assay type: ADME, organism-based; design: time < 24 hr, dose 10 mg/kg, route oral; summary of the method: as §2
[16] = Drug uptake in Sprague-Dawley rat myocardium at 10 mg/kg, po administered via gavage every 24 hrs measured at 1 hr post last dose by LC-MS/MS analysis; assay type: ADME, organism-based; conditions: read-out: Drug uptake; summary of the method: as §1
CYP2D6 = CYP2D6 (Homo sapiens, UniProt P10635); assay: Drug metabolism assessed as human CYP2D6-mediated compound degradation by measuring half life at 5 uM up to 45 mins in presence of NADPH by LC-MS/MS analysis; assay type: ADME
Chain of CYP2D6 (P10635 whole entry): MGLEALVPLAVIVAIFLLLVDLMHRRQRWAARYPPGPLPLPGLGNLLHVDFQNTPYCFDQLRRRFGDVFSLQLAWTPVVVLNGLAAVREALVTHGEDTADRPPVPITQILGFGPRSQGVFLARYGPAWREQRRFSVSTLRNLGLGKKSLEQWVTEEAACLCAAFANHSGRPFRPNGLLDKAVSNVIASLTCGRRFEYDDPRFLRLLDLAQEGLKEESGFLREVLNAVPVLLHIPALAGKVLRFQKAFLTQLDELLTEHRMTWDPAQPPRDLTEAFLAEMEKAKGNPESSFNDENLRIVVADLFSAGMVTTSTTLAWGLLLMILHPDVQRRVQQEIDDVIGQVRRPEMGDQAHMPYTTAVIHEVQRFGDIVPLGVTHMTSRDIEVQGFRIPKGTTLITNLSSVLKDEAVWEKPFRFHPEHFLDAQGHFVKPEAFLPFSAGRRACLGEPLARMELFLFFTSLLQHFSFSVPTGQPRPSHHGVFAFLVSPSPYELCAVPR

[17] = Plasma concentration in BALB/c mouse at 10 mg/kg, po administered via gavage every 24 hrs for 7 days measured 8 hrs post last dose by LC-MS/MS analysis; assay type: ADME, organism-based; summary of the method: as §2
[18] = Plasma concentration in Sprague-Dawley rat at 10 mg/kg, po administered via gavage every 24 hrs measured at 2 hrs post last dose by LC-MS/MS analysis; assay type: ADME, organism-based; summary of the method: as §1
[19] = Drug uptake in BALB/c mouse myocardium at 10 mg/kg, po administered via gavage every 24 hrs for 7 days measured 1 hr post last dose by LC-MS/MS analysis; assay type: ADME, organism-based; conditions: read-out: Drug uptake; summary of the method: as §2
[20] = Stability of the compound in pH 7.4 PBS buffer at 37 degC after 1 hr; assay type: physicochemical; conditions: pH 7.4, 1 h
Summary of the method: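 Compound incubated 1 h in pH 7.4 PBS at 37 °C, then checked for decomposition.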

[21] = Ratio of drug level in myocardium to plasma in BALB/c mouse at 10 mg/kg, po administered via gavage every 24 hrs for 7 days measured 1 hr post last dose by LC-MS/MS analysis; assay type: ADME, organism-based; conditions: myocardium and plasma; summary of the method: as §2
Heart [22] = assay: Cardioprotective activity against Langendorff perfused C57BL/6 mouse heart assessed as lusitropic effect at 10 uM measured for 40 mins reperfusion period in presence of high fat; assay type: functional, tissue-based; summary of the method: as §3
Heart [23] = assay: Cardioprotective activity in Langendorff perfused C57BL/6 mouse heart assessed as increase in cardiac relaxation at 10 uM perfused for 30 mins in presence of high fat relative to control; assay type: functional; summary of the method: as §3
[24] = Plasma concentration in BALB/c mouse at 10 mg/kg, po administered via gavage every 24 hrs for 7 days measured 4 hrs post last dose by LC-MS/MS analysis; assay type: ADME, organism-based; summary of the method: as §2
[25] = Half life in Sprague-Dawley rat liver microsomes at 3 uM up to 45 mins in presence of NADPH by LC-MS/MS analysis; assay type: ADME, microsome
[26] = Plasma concentration in Sprague-Dawley rat at 10 mg/kg, po administered via gavage every 24 hrs measured at 4 hrs post last dose by LC-MS/MS analysis; assay type: ADME, organism-based; summary of the method: as §1
[27] = Ratio of drug level in myocardium to plasma in Sprague-Dawley rat at 10 mg/kg, po administered via gavage every 24 hrs measured at 8 hrs post dose by LC-MS/MS analysis; assay type: ADME, organism-based; conditions: myocardium and plasma; summary of the method: as §1
[28] = Half life in human liver microsomes at 3 uM up to 45 mins in presence of NADPH by LC-MS/MS analysis; assay type: ADME, microsome

For FC1(F)CCC(C(CC2CCCCN2)C2CCCCC2)CC1 (centres undefined), the concentration at 8 h [1] was 179 ng/mL, the concentration at 8 h [2] was 1290 ng/mL and the Kp at 4 h [3] was 10.9. For the same molecule, the AUC at 24 h [4] was 3760 ng·h/mL, the IC50 [5] was 45 µM and the Activity (Heart [6]) was “Dose-dependent effect”. For the same molecule, the Kp [7] was 8.6, the “fold change (FC)” value (Heart [8]) was 1.8 and the concentration at 4 h [9] was 1880 ng/mL. For the same molecule, the concentration at 1 h [10] was 386 ng/mL, the Kp at 1 h [11] was 15.3 and the Kp at 8 h [12] was 9.5. The concentration at 8 h [13] was 1830 ng/mL, the concentration at 1 h [14] was 346 ng/mL and the AUC at 24 h [15] was 32400 ng·h/mL. It also gave a concentration at 1 h [16] of 5910 ng/mL, a half-life at 5 µM (CYP2D6) of 1.73 h and a concentration at 8 h [17] of 192 ng/mL. For the same molecule, the concentration at 2 h [18] was 375 ng/mL, the concentration at 1 h [19] was 3730 ng/mL and the Stability [20] was “Stable”. For the same molecule, the Kp at 1 h [21] was 10.7, the Activity (Heart [22]) was “Active” and the “fold change (FC)” value (Heart [23]) was 2.7. The concentration at 4 h [24] was 172 ng/mL, the half-life at 3 µM [25] was 1.2 h and the concentration at 4 h [26] was 297 ng/mL. For the same molecule, the Kp at 8 h [27] was 7.2 and the half-life at 3 µM [28] was > 8.33 h.
